Converted amounts (≈) assume the structure as drawn.

Assay type in all cases: functional
The subject of assay [1] is Aeromonas hydrophila. Briefly: Antibacterial activity against Aeromonas hydrophila FNSST 014 after 18 to 24 hrs by two-fold broth microdilution assay. In short, it runs like this: (§1)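 CLSI two-fold broth microdilution was used. Compounds were dissolved in DMSO, brought to 10 mg/mL in medium, then serially diluted in Mueller Hinton broth over 400–0.09 µg/mL. Overnight MHB cultures were diluted to 10^6 CFU/mL, and 10 µL was added per well. Plates were incubated 18–24 h at 37 °C, then 0.2 mg/mL INT was added for 30 min at 37 °C. MIC was the lowest concentration with no visible growth or pink colour, triplicate.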

Assay [2] relates to Pseudomonas aeruginosa. Briefly: Antibacterial activity against Pseudomonas aeruginosa FNSST 982 after 18 to 24 hrs by two-fold broth microdilution assay. The gist of the method:
as §1

In assay [3] the test system is Klebsiella pneumoniae. The assay can be described thus: Antibacterial activity against Klebsiella pneumoniae FNSST 011 after 18 to 24 hrs by two-fold broth microdilution assay. The gist of the method:
as §1

Assay [4] deals with Escherichia coli. Briefly: Antibacterial activity against Escherichia coli FNSST 982 after 18 to 24 hrs by two-fold broth microdilution assay. The gist of the method: as §1
In assay [5] the test system is Clostridium perfringens. Briefly: Antibacterial activity against Clostridium perfringens FNSST 4999 after 18 to 24 hrs by two-fold broth microdilution assay. The gist of the method:
(§2)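 CLSI two-fold broth microdilution. Compounds dissolved in DMSO, 10 mg/mL stock, serially diluted to 400–0.09 µg/mL in Mueller Hinton broth. Wells inoculated with 10^6 CFU/mL bacteria and incubated 18–24 h at 37 °C. 0.2 mg/mL INT added for 30 min. MIC taken as the lowest concentration with no visible growth or pink colour. Triplicate.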

In assay [6] the test system is Staphylococcus aureus. Briefly: Antibacterial activity against Staphylococcus aureus ATCC 25923 after 18 to 24 hrs by two-fold broth microdilution assay. In short, it runs like this: as §1
Assay [7] relates to Enterococcus faecalis. The assay can be described thus: Antibacterial activity against Enterococcus faecalis ATCC 29212 after 18 to 24 hrs by two-fold broth microdilution assay. The gist of the method:
as §1

Assay [8] deals with Bacillus cereus. The assay can be described thus: Antibacterial activity against Bacillus cereus ATCC 11778 after 18 to 24 hrs by two-fold broth microdilution assay. In short, it runs like this:
as §1

Assay [9] concerns Aspergillus fumigatus. The assay can be described thus: Antifungal activity against Aspergillus fumigatus FNSST 3833 assessed as diameter of zone of inhibition at 250 ug/disc after 72 hrs by disc diffusion method. To be noted: FNSST 3833, 72 h, read-out: DIZ. The gist of the method:
(§3)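 Fungi were grown overnight at 30 °C in Sabouraud dextrose broth to 10^4 cfu/mL, and 100 µL was spread on Sabouraud dextrose agar. 6 mm discs carried 250 µg (25 µL of a 10 mg/mL stock in 96% ethanol), with ethanol as the negative control. Incubation was at 30 °C for 48 h (yeast) or 72 h (molds). Zone diameter was read including the disc, in triplicate, mean ± SE.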

The subject of assay [10] is Talaromyces funiculosus. The assay can be described thus: Antifungal activity against Penicillium funiculosum FNSST 3724 assessed as diameter of zone of inhibition at 250 ug/disc after 72 hrs by disc diffusion method. To be noted: FNSST 3724, 72 h, read-out: DIZ. The gist of the method: as §3
Assay [11] deals with Aeromonas hydrophila. The assay can be described thus: Antibacterial activity against Aeromonas hydrophila FNSST 014 assessed as diameter of zone of inhibition at 250 ug/disc after 24 hrs by disc diffusion method. The settings on record: FNSST 014, 24 h, read-out: DIZ. The gist of the method: (§4)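 Bacteria were grown overnight at 37 °C in TSB to about 10^6 cfu/mL, and 100 µL was spread on Mueller Hinton agar. Sterile 6 mm discs were each loaded with 25 µL of a 10 mg/mL stock in 96% ethanol, giving 250 µg/disc. Ethanol served as the negative control. Plates were incubated 24 h at 37 °C. Inhibition zone diameter was measured including the disc, in triplicate, as mean ± SE.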

In assay [12] the test system is Pseudomonas aeruginosa. The assay can be described thus: Antibacterial activity against Pseudomonas aeruginosa FNSST 982 assessed as diameter of zone of inhibition at 250 ug/disc after 24 hrs by disc diffusion method. To be noted: FNSST 982, 24 h, read-out: DIZ. In short, it runs like this:
as §4

Assay [13] deals with Klebsiella pneumoniae. The assay can be described thus: Antibacterial activity against Klebsiella pneumoniae FNSST 011 assessed as diameter of zone of inhibition at 250 ug/disc after 24 hrs by disc diffusion method. To be noted: FNSST 011, 24 h, read-out: DIZ. The gist of the method:
as §4

The test system of assay [14] is Escherichia coli. The assay can be described thus: Antibacterial activity against Escherichia coli FNSST 982 assessed as diameter of zone of inhibition at 250 ug/disc after 24 hrs by disc diffusion method. To be noted: FNSST 982, 24 h, read-out: DIZ. The gist of the method: as §4
Assay [15] deals with Clostridium perfringens. Briefly: Antibacterial activity against Clostridium perfringens FNSST 4999 assessed as diameter of zone of inhibition at 250 ug/disc after 24 hrs by disc diffusion method. To be noted: FNSST 4999, 24 h, read-out: DIZ. In short, it runs like this: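 Disc diffusion per CLSI: 100 µL of 10^6 cfu/mL bacterial suspension spread on Mueller Hinton agar. 6 mm discs loaded with 25 µL of 10 mg/mL compound stock in 96% ethanol (250 µg/disc); ethanol as negative control. Incubated 24 h at 37 °C. Inhibition zone diameter measured in mm including the disc, triplicate, reported as mean ± SE.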

In assay [16] the test system is Staphylococcus aureus. Briefly: Antibacterial activity against Staphylococcus aureus ATCC 25923 assessed as diameter of zone of inhibition at 250 ug/disc after 24 hrs by disc diffusion method. The settings on record: ATCC 25923, 24 h, read-out: DIZ. The gist of the method: as §4
Assay [17] deals with Enterococcus faecalis. The assay can be described thus: Antibacterial activity against Enterococcus faecalis ATCC 29212 assessed as diameter of zone of inhibition at 250 ug/disc after 24 hrs by disc diffusion method. The settings on record: ATCC 29212, 24 h, read-out: DIZ. In short, it runs like this: as §4
Assay [18] concerns Bacillus cereus. Briefly: Antibacterial activity against Bacillus cereus ATCC 11778 assessed as diameter of zone of inhibition at 250 ug/disc after 24 hrs by disc diffusion method. The settings on record: ATCC 11778, 24 h, read-out: DIZ. In short, it runs like this: as §4
Assay [19] deals with Candida albicans. The assay can be described thus: Antifungal activity against Candida albicans ATCC 10231 assessed as diameter of zone of inhibition at 250 ug/disc after 48 hrs by disc diffusion method. To be noted: ATCC 10231, 48 h, read-out: DIZ. The gist of the method:
as §3

Assay [20] deals with Pseudomonas aeruginosa. The assay can be described thus: Antibacterial activity against GIM-1 expressing Pseudomonas aeruginosa isolate 197 after 18 to 24 hrs by two-fold broth microdilution assay. The gist of the method:
as §1

Assay [21] has as its system Acinetobacter baumannii. The assay can be described thus: Antibacterial activity against SIM-1 expressing Acinetobacter baumannii isolate 170 after 18 to 24 hrs by two-fold broth microdilution assay. The gist of the method:
as §2

In assay [22] the test system is Escherichia coli. The assay can be described thus: Antibacterial activity against […] expressing Escherichia coli isolate 235 after 18 to 24 hrs by two-fold broth microdilution assay. The gist of the method: as §2
The test system of assay [23] is Escherichia coli. Briefly: Antibacterial activity against TEM-1/SHV-12 expressing Escherichia coli isolate 237 after 18 to 24 hrs by two-fold broth microdilution assay. In short, it runs like this:
as §2

Assay [24] deals with Escherichia coli. The assay can be described thus: Antibacterial activity against […] expressing Escherichia coli isolate 4024 after 18 to 24 hrs by two-fold broth microdilution assay. The gist of the method: as §2
Assay [25] has as its system Aeromonas caviae. The assay can be described thus: Antibacterial activity against TEM-1/CTX-M-15 expressing Aeromonas caviae isolate 260 after 18 to 24 hrs by two-fold broth microdilution assay. The gist of the method: as §1
The subject of assay [26] is Aeromonas caviae. The assay can be described thus: Antibacterial activity against […] expressing Aeromonas caviae isolate 258 after 18 to 24 hrs by two-fold broth microdilution assay. The gist of the method:
as §1

Assay [27] has as its system Aeromonas hydrophila. Briefly: Antibacterial activity against TEM-1/SHV-12 expressing Aeromonas hydrophila isolate 268 after 18 to 24 hrs by two-fold broth microdilution assay. The gist of the method:
as §1

Assay [28] deals with Kluyvera intermedia. Briefly: Antibacterial activity against TEM-1/SHV-12/[…] expressing Enterobacter intermedius isolate 243 after 18 to 24 hrs by two-fold broth microdilution assay. In short, it runs like this: as §1
For assay [29], the system named is Enterobacter cloacae. Briefly: Antibacterial activity against CTX-15 expressing Enterobacter cloacae isolate 51 after 18 to 24 hrs by two-fold broth microdilution assay.
Assay [30] has as its system Enterobacter cloacae. Briefly: Antibacterial activity against TEM-1/CTX-M-15 expressing Enterobacter cloacae isolate 62 after 18 to 24 hrs by two-fold broth microdilution assay.
Assay [31] concerns Enterobacter cloacae. The assay can be described thus: Antibacterial activity against TEM-1/SHV-12 expressing Enterobacter cloacae isolate 306 after 18 to 24 hrs by two-fold broth microdilution assay.
The test system of assay [32] is Klebsiella pneumoniae. The assay can be described thus: Antibacterial activity against TEM-1/SHV-12 expressing Klebsiella pneumoniae isolate 303 after 18 to 24 hrs by two-fold broth microdilution assay. The gist of the method: as §1
Assay [33] relates to Stenotrophomonas maltophilia. The assay can be described thus: Antibacterial activity against […] expressing Stenotrophomonas maltophilia isolate 125 after 18 to 24 hrs by two-fold broth microdilution assay. The gist of the method:
as §1

Regarding `O/N=C/c1nccn1-c1ccccc1`, the MIC in [1] was 50 µg/mL (≈ 267 µM); in assay [2] it was 25 µg/mL (≈ 134 µM); in assay [3], 100 µg/mL (≈ 534 µM); in assay [4], 50 µg/mL (≈ 267 µM); in assay [5] it was 100 µg/mL (≈ 534 µM); in [6], 100 µg/mL (≈ 534 µM). The MIC in assay [7] was determined as 6.25 µg/mL (≈ 33.4 µM); in assay [8] it was 50 µg/mL (≈ 267 µM). The zone of inhibition at 250 µg/disc in assay [9] came out at 19.5 mm; in [10], 17.9 mm; in [11], 17.7 mm; in [12], 15.8 mm; in assay [13], 17.2 mm; in assay [14], 17.8 mm. For the same molecule, the zone of inhibition at 250 µg/disc in [15] was 16.5 mm; in assay [16], 10.1 mm; in assay [17], 15.7 mm; in assay [18], 15.4 mm; in assay [19] it was 16.4 mm.

As for `CN(C)[C@@H]1C(O)=C(C(N)=O)C(=O)[C@@]2(O)C(O)=C3C(=O)c4c(O)cccc4[C@@](C)(O)[C@H]3C[C@@H]12` [TETRACYCLINE], the MIC in assay [20] is more than 8 µg/mL; in assay [21] it was 64 µg/mL (≈ 144 µM); in assay [22], 32 µg/mL (≈ 72 µM); in assay [23] it was 128 µg/mL (≈ 288 µM); in assay [24], 16 µg/mL (≈ 36 µM); in [25], 128 µg/mL (≈ 288 µM). In addition, the MIC in assay [26] was 64 µg/mL (≈ 144 µM); in [27], 8 µg/mL (≈ 18 µM); in [28] it was 16 µg/mL (≈ 36 µM); in assay [29] it was 64 µg/mL (≈ 144 µM); in assay [30], 16 µg/mL (≈ 36 µM); in assay [31] it was 16 µg/mL (≈ 36 µM). For the same molecule, the MIC in assay [32] was 256 µg/mL (≈ 576 µM); in assay [33], 128 µg/mL (≈ 288 µM).

For the molecule `O/N=C/c1nccn1-c1ccc(F)cc1`, the MIC came out at 25 µg/mL (≈ 122 µM) in assay [1]; 50 µg/mL (≈ 244 µM) in [2]; 100 µg/mL (≈ 487 µM) in [3]; 25 µg/mL (≈ 122 µM) in assay [4]; 100 µg/mL (≈ 487 µM) in assay [5]; 100 µg/mL (≈ 487 µM) in assay [6]. The minimum inhibitory concentration (MIC) in assay [7] worked out at 25 µg/mL (≈ 122 µM); in assay [8] it was 50 µg/mL (≈ 244 µM). The zone of inhibition at 250 µg/disc was 15 mm in assay [9]; 18.6 mm in [10]; 15.3 mm in assay [11]; 9.8 mm in assay [12]; 10.3 mm in assay [13]; 14.8 mm in [14]. Moreover, the zone of inhibition at 250 µg/disc in assay [15] turned out to be 8.6 mm; in assay [16], 12.4 mm; in assay [17], 12.2 mm; in assay [18], 14 mm; in [19], 18.9 mm.
